Laboratory results published in ChEMBL document CHEMBL1155433, “Benzimidazole Thumb Pocket I finger-loop inhibitors of HCV NS5B polymerase: improved drug-like properties through C-2 SAR in three sub-series” (Bioorg Med Chem Lett, 2010).
Converted amounts (≈) assume the structure as drawn.

Key:
[1] = system: Hepatitis C virus; assay: Inhibition of HCV 1b NS5Bdelta21 polymerase assessed as [3H]UTP incorporated into the biotinylated primer after 90 mins by scintillation counting; type: functional, Hepatitis C virus subtype 1b
[2] = Cytotoxicity against human HuH7 cells; type: cell-based, Huh-7; conditions: read-out: TC50 (the source's name)
[3] = system: Hepatitis C virus; assay: Antiviral activity against HCV1b in human Huh7 cells assessed as reduction of viral RNA replication after 72 hrs by luciferase reporter assay; type: functional, organism-based, Hepacivirus hominis; conditions: genotype 1b, Huh-7, 72 h
[4] = Inhibition of calf thymus DNA-directed RNA polymerase 2 assessed as [33P]UTP incorporated into the RNA after 120 mins by scintillation counting; set-up: species or system Bos taurus
[5] = Solubility in phosphate buffer at pH 7.2 after 24 hrs by shake flask method; type: physicochemical
[6] = Permeability across human Caco-2 cells; type: ADME, cell-based; conditions: read-out: permeability
[7] = (§1) Half life in human liver microsomes at 10 uM; type: ADME, Microsome; conditions: liver microsomes
In short: (§2)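 Half-life was measured with compound at 10 µM in human or rat liver microsomes.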

[8] = Half life in rat liver microsomes at 10 uM; type: ADME, Microsome; in short: as §2
[9] = target: Cytochrome P450 2C9 (Homo sapiens, UniProt P11712); assay: Inhibition of CYP2C9; type: ADME
[10] = target: Cytochrome P450 2C19 (Homo sapiens, UniProt P33261); assay: Inhibition of CYP2C19; type: ADME
[11] = Cmax in Sprague-Dawley rat plasma at 5 mg/kg, po; type: ADME, organism-based; set-up: dose 5 mg/kg, route oral
In short: (§3)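 Male Sprague-Dawley rats, fasted overnight, given 5 mg/kg by oral gavage in 0.5% methocel/0.3% Tween-80. Plasma was pooled from three animals at each time point over 0–8 h. Compound was quantified after liquid–liquid extraction by HPLC with UV detection.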

[12] = Tmax in Sprague-Dawley rat plasma at 5 mg/kg, po; type: ADME, organism-based; set-up: dose 5 mg/kg, route oral; in short: as §3
[13] = AUC in Sprague-Dawley rat plasma at 5 mg/kg, po; type: ADME, organism-based; set-up: dose 5 mg/kg, route oral; in short: as §3
[14] = Mean residence time in Sprague-Dawley rat plasma at 5 mg/kg, po; type: ADME, organism-based; set-up: dose 5 mg/kg, route oral; in short: as §3
[15] = species on record: Homo sapiens; assay: Protein binding in human plasma by equilibrium dialysis method; conditions: read-out: PPB (converted)
[16] = system: Liver microsomes; assay: as §1; type: ADME, Microsome; conditions: microsomes, 10 µM; in short: as §2
[17] = target: Cytochrome P450 3A4 (Homo sapiens, UniProt P08684); assay: Inhibition of CYP3A4; type: ADME
Sequence of Cytochrome P450 3A4 (P08684 whole entry): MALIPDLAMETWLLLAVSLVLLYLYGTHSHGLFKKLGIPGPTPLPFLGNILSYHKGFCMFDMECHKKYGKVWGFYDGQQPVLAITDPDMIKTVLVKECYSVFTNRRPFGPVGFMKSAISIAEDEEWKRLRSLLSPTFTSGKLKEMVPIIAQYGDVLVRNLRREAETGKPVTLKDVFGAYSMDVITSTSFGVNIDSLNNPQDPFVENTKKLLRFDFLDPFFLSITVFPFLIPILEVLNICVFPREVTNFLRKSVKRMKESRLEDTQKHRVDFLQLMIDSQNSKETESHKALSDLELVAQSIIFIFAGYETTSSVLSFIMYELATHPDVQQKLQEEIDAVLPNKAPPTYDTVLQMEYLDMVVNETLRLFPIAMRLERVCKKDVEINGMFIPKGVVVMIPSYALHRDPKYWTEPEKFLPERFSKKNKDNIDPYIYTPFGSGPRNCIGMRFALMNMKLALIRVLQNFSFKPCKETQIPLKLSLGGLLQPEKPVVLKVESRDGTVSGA

Sequence of Cytochrome P450 2C9 (P11712 whole entry): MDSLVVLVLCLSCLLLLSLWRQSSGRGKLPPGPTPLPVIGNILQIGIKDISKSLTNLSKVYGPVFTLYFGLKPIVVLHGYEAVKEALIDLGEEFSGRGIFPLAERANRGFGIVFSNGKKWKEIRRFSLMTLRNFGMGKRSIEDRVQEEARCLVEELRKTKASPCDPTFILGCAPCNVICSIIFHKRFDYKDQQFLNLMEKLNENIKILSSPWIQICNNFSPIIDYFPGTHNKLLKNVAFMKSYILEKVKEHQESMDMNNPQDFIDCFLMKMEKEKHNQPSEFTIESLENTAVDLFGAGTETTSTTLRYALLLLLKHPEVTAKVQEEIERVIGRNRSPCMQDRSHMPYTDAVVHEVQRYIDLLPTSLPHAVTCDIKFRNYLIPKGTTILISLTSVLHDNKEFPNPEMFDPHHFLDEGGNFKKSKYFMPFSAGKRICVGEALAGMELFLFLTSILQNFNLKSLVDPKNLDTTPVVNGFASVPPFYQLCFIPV
Sequence of Cytochrome P450 2C19 (P33261 whole entry): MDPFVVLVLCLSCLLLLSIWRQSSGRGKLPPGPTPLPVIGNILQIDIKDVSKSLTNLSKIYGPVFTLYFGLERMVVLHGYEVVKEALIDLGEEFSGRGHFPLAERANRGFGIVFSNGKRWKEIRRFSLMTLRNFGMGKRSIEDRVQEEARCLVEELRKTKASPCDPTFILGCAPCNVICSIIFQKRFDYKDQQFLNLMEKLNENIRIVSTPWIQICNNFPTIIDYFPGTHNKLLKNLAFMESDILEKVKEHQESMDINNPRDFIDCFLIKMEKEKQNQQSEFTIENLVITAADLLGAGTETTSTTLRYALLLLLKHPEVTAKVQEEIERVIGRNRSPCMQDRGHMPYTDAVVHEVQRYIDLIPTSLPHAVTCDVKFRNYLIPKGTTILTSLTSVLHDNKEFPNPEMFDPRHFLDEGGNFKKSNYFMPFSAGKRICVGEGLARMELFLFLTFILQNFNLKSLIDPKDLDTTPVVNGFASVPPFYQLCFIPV

Structure (SMILES)	IC50 [1] [nM]	CC50 [2] [nM]	EC50 [3] [nM]	IC50 [4] [nM]	further results
O=C(O)/C=C/c1ccc(NC(=O)C2(NC(=O)c3ccc4c(c3)nc(-c3ccoc3)n4C3CCCCC3)CCC2)cc1	50	> 10000	1100	> 250000	–
O=C(O)/C=C/c1ccc(NC(=O)C2(NC(=O)c3ccc4c(c3)nc(-c3ccco3)n4C3CCCCC3)CCC2)cc1	110	> 10000	1200	> 250000	–
O=C(O)/C=C/c1ccc(NC(=O)C2(NC(=O)c3ccc4c(c3)nc(-c3ccsc3)n4C3CCCCC3)CCC2)cc1	120	> 10000	1500	> 250000	–
Cn1cccc1-c1nc2cc(C(=O)N[C@@H](Cc3c[nH]c4ccc(O)cc34)c3cscn3)ccc2n1C1CCCCC1	730	> 10000	2700	–	–
Cn1cccc1-c1nc2cc(C(=O)NC3(C(=O)Nc4ccc(/C=C/C(=O)O)cc4)CCC3)ccc2n1C1CCCCC1	90	> 10000	700	> 250000	–
O=C(N[C@@H](Cc1c[nH]c2ccc(O)cc12)c1cscn1)c1ccc2c(c1)nc(-c1ccccn1)n2C1CCCCC1	690	> 10000	1900	–	–
O=C(O)/C=C/c1ccc(NC(=O)C2(NC(=O)c3ccc4c(c3)nc(-c3ccccn3)n4C3CCCCC3)CCC2)cc1	100	> 10000	700	> 250000	–
O=C(N[C@@H](Cc1c[nH]c2ccc(O)cc12)c1cscn1)c1ccc2c(c1)nc(-c1ccccc1)n2C1CCCCC1	1160	> 10000	2400	–	–
O=C(O)/C=C/c1ccc(NC(=O)C2(NC(=O)c3ccc4c(c3)nc(-c3ccccc3)n4C3CCCCC3)CCC2)cc1	200	> 10000	1200	> 250000	–
O=C(O)/C=C/c1ccc(NC(=O)C2(NC(=O)c3ccc4c(c3)nc(-c3ccoc3)n4C3CCCCC3)CCCC2)cc1	–	> 10000	880	> 250000	solubility thermodynamic at 24 h [5]: 125 µg/mL (≈ 221 µM); Papp [6]: 3.9 ×10⁻⁶ cm/s; half-life at 10 µM [7]: 77 min; half-life at 10 µM [8]: 54 min; IC50 [9]: 11500 nM; IC50 [10]: 7700 nM
O=C(O)/C=C/c1ccc(NC(=O)C2(NC(=O)c3ccc4c(c3)nc(-c3ccccn3)n4C3CCCCC3)CCCC2)cc1	–	> 10000	580	> 250000	solubility thermodynamic at 24 h [5]: 100 µg/mL (≈ 173 µM); Papp [6]: 9.5 ×10⁻⁶ cm/s; half-life at 10 µM [7]: 67 min; half-life at 10 µM [8]: 17 min; IC50 [9]: 4000 nM; IC50 [10]: 7400 nM; Cmax [11]: 580 nM; Tmax [12]: 30 min; AUC [13]: 0.51 µM·h; MRT [14]: 44.4 min; fraction unbound [15]: 0.124
O=C(O)/C=C/c1ccc(NC(=O)C2(NC(=O)c3ccc4c(c3)nc(-c3cccs3)n4C3CCCCC3)CCC2)cc1	110	> 10000	1200	> 250000	–
O=C(N[C@@H](Cc1c[nH]c2ccc(O)cc12)C(=O)O)c1ccc2c(c1)nc(-c1cccs1)n2C1CCCCC1	80	–	–	–	–
O=C(N[C@@H](Cc1c[nH]c2ccc(O)cc12)c1cscn1)c1ccc2c(c1)nc(-c1cccs1)n2C1CCCCC1	450	> 10000	2800	–	–
Cn1cccc1-c1nc2cc(C(=O)N[C@@H](Cc3c[nH]c4ccc(O)cc34)C(=O)O)ccc2n1C1CCCCC1	60	–	–	–	–
O=C(N[C@@H](Cc1c[nH]c2ccc(O)cc12)C(=O)O)c1ccc2c(c1)nc(-c1ccccc1)n2C1CCCCC1	230	–	–	–	–
O=C(N[C@@H](Cc1c[nH]c2ccc(O)cc12)C(=O)O)c1ccc2c(c1)nc(-c1ccco1)n2C1CCCCC1	80	–	–	–	–
O=C(N[C@@H](Cc1c[nH]c2ccc(O)cc12)C(=O)O)c1ccc2c(c1)nc(-c1ccsc1)n2C1CCCCC1	160	–	–	–	–
O=C(N[C@@H](Cc1c[nH]c2ccc(O)cc12)c1cscn1)c1ccc2c(c1)nc(-c1ccco1)n2C1CCCCC1	270	> 10000	3400	–	–
O=C(N[C@@H](Cc1c[nH]c2ccc(O)cc12)c1cscn1)c1ccc2c(c1)nc(-c1ccsc1)n2C1CCCCC1	520	> 10000	2900	–	–
O=C(N[C@@H](Cc1c[nH]c2ccc(O)cc12)C(=O)O)c1ccc2c(c1)nc(-c1ccoc1)n2C1CCCCC1	30	–	–	–	–
O=C(N[C@@H](Cc1c[nH]c2ccc(O)cc12)C(=O)O)c1ccc2c(c1)nc(-c1ccccn1)n2C1CCCCC1	140	–	–	–	–
O=C(N[C@@H](Cc1c[nH]c2ccc(O)cc12)c1cscn1)c1ccc2c(c1)nc(-c1ccoc1)n2C1CCCCC1	220	> 10000	3600	–	solubility thermodynamic at 24 h [5]: < 0.1 µg/mL; t1/2 [16]: 26 min; IC50 [17]: 440 nM
